These results are taken from ChEMBL document CHEMBL4014332, “Multitargeted Imidazoles: Potential Therapeutic Leads for Alzheimer's and Other Neurodegenerative Diseases” (J Med Chem, 2017).

Data set [1] deals with Cyclooxygenase (Rattus norvegicus) (UniProt P35355+Q63921). The settings on record: at 10 nM.
The species entered for data set [2] is Rattus norvegicus. The settings on record: at 10 nM.
The target in another data set is T1, Cyclooxygenase (Rattus norvegicus, UniProt P35355+Q63921).
T1 sequence (P35355 whole entry): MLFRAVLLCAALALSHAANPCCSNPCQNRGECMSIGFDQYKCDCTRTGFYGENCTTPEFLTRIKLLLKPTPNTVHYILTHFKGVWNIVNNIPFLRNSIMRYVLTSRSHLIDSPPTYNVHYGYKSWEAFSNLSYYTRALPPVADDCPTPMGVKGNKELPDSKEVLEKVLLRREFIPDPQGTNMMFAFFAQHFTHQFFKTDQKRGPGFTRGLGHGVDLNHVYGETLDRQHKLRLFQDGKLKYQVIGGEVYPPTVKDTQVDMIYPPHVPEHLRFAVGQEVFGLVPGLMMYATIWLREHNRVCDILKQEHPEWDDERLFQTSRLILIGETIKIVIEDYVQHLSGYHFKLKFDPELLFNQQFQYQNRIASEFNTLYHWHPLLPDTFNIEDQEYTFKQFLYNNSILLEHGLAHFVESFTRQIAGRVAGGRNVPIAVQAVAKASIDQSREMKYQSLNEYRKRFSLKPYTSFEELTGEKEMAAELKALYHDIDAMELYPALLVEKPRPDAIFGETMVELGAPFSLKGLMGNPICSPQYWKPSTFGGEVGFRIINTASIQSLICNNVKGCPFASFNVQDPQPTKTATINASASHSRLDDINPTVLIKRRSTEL
T1 sequence (Q63921 whole entry): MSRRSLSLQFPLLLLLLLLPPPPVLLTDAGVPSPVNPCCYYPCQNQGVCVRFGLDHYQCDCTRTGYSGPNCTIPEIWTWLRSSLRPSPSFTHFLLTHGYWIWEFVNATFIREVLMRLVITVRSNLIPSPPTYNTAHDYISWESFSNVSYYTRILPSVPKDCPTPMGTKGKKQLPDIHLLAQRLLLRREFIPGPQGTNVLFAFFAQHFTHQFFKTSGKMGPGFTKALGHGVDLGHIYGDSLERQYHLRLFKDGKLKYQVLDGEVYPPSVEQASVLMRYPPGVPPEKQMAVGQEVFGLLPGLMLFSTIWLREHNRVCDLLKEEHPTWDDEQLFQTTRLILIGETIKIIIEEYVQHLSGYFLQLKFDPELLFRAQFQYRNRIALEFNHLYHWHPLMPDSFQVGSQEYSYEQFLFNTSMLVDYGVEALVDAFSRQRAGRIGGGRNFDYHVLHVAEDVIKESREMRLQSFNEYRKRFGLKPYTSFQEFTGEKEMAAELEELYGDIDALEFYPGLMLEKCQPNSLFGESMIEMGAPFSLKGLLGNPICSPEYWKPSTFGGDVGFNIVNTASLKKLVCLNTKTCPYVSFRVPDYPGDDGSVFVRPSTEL
Kind of data set: Inhibition of COX-mediated PGD2/PGE2 production in arachidonic acid-stimulated RBL1 cells preincubated for 2 hrs followed by A23187 induction for 15 mins by LC/MS/MS analysis. In outline: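 RBL-1 cells in RPMI/10% FBS, 9 × 10⁵ cells/well, held 2 h, then exposed to compound for 2 h at multiple concentrations in triplicate. Stimulation was 12 μM A23187 for 15 min. Eicosanoids were extracted with MeOH/0.01% BHT, and PGD₂ plus PGE₂ measured by UPLC-MS/MS (negative ion, 351 > 315).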

The species named for data set [3] is Rattus norvegicus. Kind of data set: Inhibition of 5-LOX-mediated LTB4 production in arachidonic acid-stimulated RBL1 cells at 10 uM preincubated for 2 hrs followed by A23187 induction for 15 mins by LC/MS/MS analysis relative to control. In short, it runs like this:
(§1)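 RBL-1 cells grown in RPMI/10% FBS, plated 9 × 10⁵ cells/well, held 2 h at 37 °C, then given compound for 2 h (screen at 10 μM, then concentration–response in triplicate). Stimulation was 12 μM A23187 for 15 min. Supernatants were extracted with MeOH/0.01% BHT and LTB₄ quantified by UPLC-MS/MS in negative ion mode.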

Data set [4] in a line: Change in total alpha-tubulin levels in human QBI293 cells at 1 uM after 4 hrs by ELISA relative to control. The conditions noted are these: qbi293, 4 h. (An ELISA detects its analyte on a solid surface through an enzyme-linked reagent.)
Data set [5] can be described thus: Ratio of drug level in brain to plasma in mouse at 5 mg/kg, ip administered as single dose. The format is ADME, organism-based. The settings on record: read-out: BPR. In short, it runs like this:
(§2)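 Groups of three CD-1 or B6SJL mice, 2–5 months old, sexes not mixed, received a single 5 mg/kg i.p. dose in DMSO. Compound was quantified in plasma and brain homogenate at a single time point, and the brain/plasma ratio was derived from these. Values are mean ± SD.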

Data set [6] can be described thus: Plasma concentration in mouse at 5 mg/kg, ip administered as single dose after 1 hr by LC-MS/MS method. The format is ADME, organism-based. In outline: as §2
The nature of data set [7]: Inhibition of 5-LOX-mediated LTB4 production in arachidonic acid-stimulated RBL1 cells preincubated for 2 hrs followed by A23187 induction for 15 mins by LC/MS/MS analysis. The settings on record: Rattus norvegicus, RBL-1. In short, it runs like this:
as §1

Data set [8] can be described thus: Drug uptake in mouse brain at 5 mg/kg, ip administered as single dose after 1 hr by LC-MS/MS method. The format is ADME, organism-based. The conditions noted are these: read-out: Drug uptake. In short, it runs like this:
as §2

SMILES strings stand for the structures. pIC50: −log10 of the molar value.

What is called inhibition is the drop in the measured response relative to a control, in per cent. A lower inhibition goes with a response near the control. Take `CC(C)c1ccc2c(c1)c(SC(C)(C)C)c(CC(C)(C)C(=O)O)n2Cc1ccc(Cl)cc1`: the inhibition in data set [1] is under 10%; in the data set listed under Rattus norvegicus [2], 70%.
As usually defined, the IC50 is the concentration that gives 50% inhibition. For orientation: pIC50 means the IC50 on a negative log10 scale, so that one unit is a factor of ten. Low values mean a high IC50, high ones a low IC50. Consider `Fc1ccc(F)c(-c2c(Cl)ncn2-c2ccc(Cl)cc2)c1F`, for which the IC50 on Cyclooxygenase worked out at 2.9 µM. Also, the inhibition in the data set filed under Rattus norvegicus [3] is 69%. For the same molecule, the Activity entry in data set [4] was “Non-Toxic”. Moreover, the Kp in data set [5] was found to be 2.8. Moreover, the concentration at 1 h is 300 nM in data set [6] and 700 nM in data set [8]. Further, the pIC50 in data set [7] is 5.62.
On Cyclooxygenase, `Fc1cc(-n2cnc(Cl)c2-c2c(F)ccc(F)c2F)ccc1Cl` came in with an IC50 of 4.6 µM. In addition, the inhibition in the data set listed under Rattus norvegicus [3] came out at 66%. Also, in [4], the Activity result is “Non-Toxic”. The Kp in data set [5] was determined as 3. Besides, the concentration at 1 h in [6] was 240 nM; in [8] it was 700 nM. Further, in [7], the pIC50 was 5.22.
On to `Fc1cccc(F)c1-c1cnc(Cl)n1-c1ccc(Cl)cc1`, for which the half-maximal inhibitory concentration (IC50) against Cyclooxygenase was 15 µM. This molecule gave an inhibition in the data set listed under Rattus norvegicus [3] of 92%. In [4], the Activity result was “Non-Toxic”. In addition, the Kp in data set [5] turned out to be 1.9. Besides, the values for the concentration at 1 h in data set [6] and in [8] were 480 nM and 900 nM, respectively. Also, the pIC50 in data set [7] is 4.97.
